An excerpt weighted towards active compounds, which were near 2.2% of everything screened.
PGC1a acetyl inh – PGC1a acetylation modulation, inhibitor mode; U2OS PGC1a acetylation, AlphaScreen anti-acetyl-lysine; with virally co-expressed GCN5 acetyltransferase; inhibition, % at 15.6 µM; AID 651687; hit rate 0.17% among 350,000;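 active = every replicate shows inhibition of at least 40%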
ERAP1 HTS inh – ERAP1 (human) enzyme inhibition | Q9NZ08 | recombinant ERAP1, Leu-AMC fluorescence, 60 min | inhibition, % at 10.7 µM | hit rate 0.15% among 340,000 | AID 652197;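 active = mean replicate inhibition of at least 30%, or all replicates individually reaching that 30% level; inactive = mean below 30% and not every replicate reaching it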
Target sequence (Q9NZ08 whole entry, looked up): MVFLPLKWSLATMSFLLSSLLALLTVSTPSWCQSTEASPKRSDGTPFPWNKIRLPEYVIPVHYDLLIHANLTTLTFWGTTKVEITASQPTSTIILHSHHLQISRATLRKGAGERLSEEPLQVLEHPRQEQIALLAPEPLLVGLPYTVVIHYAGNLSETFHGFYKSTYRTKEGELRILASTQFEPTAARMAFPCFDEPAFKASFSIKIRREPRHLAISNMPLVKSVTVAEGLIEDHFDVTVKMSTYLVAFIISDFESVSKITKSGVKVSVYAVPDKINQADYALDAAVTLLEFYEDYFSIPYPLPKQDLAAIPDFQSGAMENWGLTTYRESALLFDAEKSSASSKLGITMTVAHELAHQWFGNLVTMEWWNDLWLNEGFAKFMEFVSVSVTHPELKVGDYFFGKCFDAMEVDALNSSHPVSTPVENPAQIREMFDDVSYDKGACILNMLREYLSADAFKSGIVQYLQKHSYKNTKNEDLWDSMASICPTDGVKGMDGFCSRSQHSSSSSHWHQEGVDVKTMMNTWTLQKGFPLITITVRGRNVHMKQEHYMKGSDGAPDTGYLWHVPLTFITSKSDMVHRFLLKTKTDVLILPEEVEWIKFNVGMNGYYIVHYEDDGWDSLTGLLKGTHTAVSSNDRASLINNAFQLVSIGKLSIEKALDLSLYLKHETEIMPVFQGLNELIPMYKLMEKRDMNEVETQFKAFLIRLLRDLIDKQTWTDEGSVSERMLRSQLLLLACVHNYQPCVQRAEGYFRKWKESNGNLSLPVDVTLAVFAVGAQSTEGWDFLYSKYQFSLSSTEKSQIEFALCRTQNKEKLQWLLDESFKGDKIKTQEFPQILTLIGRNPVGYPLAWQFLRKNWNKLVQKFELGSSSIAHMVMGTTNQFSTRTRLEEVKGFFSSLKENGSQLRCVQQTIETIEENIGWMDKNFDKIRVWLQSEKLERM
SIRT5 inh – sirtuin-5 (human) deacylase inhibition | hit rate 1.1% among 330,000 | inhibition, % at 15 µM | Q9NXA8 | Purified SirT5, succinyl-peptide AMC, trypsin-coupled fluorescence | AID 652115; in the data active = inhibition above about 15%
FGF22 binding – binders of recombinant human FGF22 by thermal shift | Q9HCT0 | SYPRO orange fluorescence; percent of sucrose octasulfate shift, DMSO zero | activity (Tm shift, normalised), % at 9.99 µM | hit rate 1.5% among 340,000;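 active = mean Tm shift, scaled 0 neutral to 100 positive control, at about 1.3% or above, every replicate too, limit read from the data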
FN deposition inh – fibronectin deposition inhibition | AH1F fibroblasts, Alexa488-fibronectin deposition fluorescence, overnight | hit rate 0.086% among 350,000 | inhibition, % at 12.6 µM;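 active = mean inhibition across replicates of 30% or more, regardless of how many single replicates reach that level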
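Schedule: 1 h cell adhesion before compound, then overnight fibronectin incubation; test system: AH1F fibroblast monolayer depositing Alexa488-labelled fibronectin into matrix; quantity: 10000 AH1F cells per well; probe or stimulus: fluorescent fibronectin at 24 nM final; signal: fluorescence, ex 485 nm, em 525 nm; evaluation: percent inhibition as loss of matrix-bound fibronectin fluorescence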
Hits are given with their value; – = inactive; · = no result shown; + = active, no number.

SMILES	PGC1a acetyl inh	ERAP1 HTS inh	SIRT5 inh	FGF22 binding	FN deposition inh
COC(=O)[C@H]1[C@H](CO)[C@H]2Cn3c(ccc(-c4cccc(F)c4)c3=O)[C@@H]1N2C(=O)CC1CC1	·	–	–	–	·
O=C1NC2C(O)C(O)C(O)C(O)C2c2cc3c(c(O)c21)OCO3 (stereo not drawn)	·	–	–	–	–
COCC#Cc1ccc([C@H]2[C@H](CO)N3CCCCN(C(=O)Cc4ccccn4)C[C@@H]23)cc1	–	–	–	–	·
C[N+]1(C)C2CCC1CC(OC(=O)C(CO)c1ccccc1)C2 (stereo not drawn)	·	–	–	43.5	–
COc1ccc(CN2C(=O)NC(=O)/C(=C/c3ccoc3)C2=O)cc1	–	–	21	–	–
CCCCC1(CCC)C(=O)NC(=S)NC1=O	–	–	·	42.9	–
O=C(Cc1cccnc1)N1CCCCN2[C@H](CO)[C@H](c3ccc(C#CC4CC4)cc3)[C@@H]2C1	–	–	–	–	·
O=C1NC(=O)N(Cc2ccccc2)C(=O)/C1=C\c1ccco1	·	–	25	–	–
CCC(c1nnnn1-c1ccc2c(c1)OCCO2)N1CCC(n2c(=O)[nH]c3ccccc32)CC1 (stereo not drawn)	–	–	–	–	–
COC(=O)[C@@H]1[C@@H](CO)[C@@H]2Cn3c(ccc(-c4ccccc4F)c3=O)[C@H]1N2C(C)=O	·	–	–	–	·
CC(=O)N1C[C@@H]2C(c3ccccc3)[C@H](C1)N2CC1CC1 (stereo partly drawn)	·	·	·	·	–
O=C(C1CC1)N1C[C@@H]2N[C@H](C1)[C@@H]2c1ccc(-c2ccncc2)cc1	–	–	–	·	–
COc1cccc(C2(O)CCN(CC(=O)Nc3nc(C)cs3)CC2)c1	·	–	–	43.0	–
CC(C)(O)/C=C/C(=O)[C@](C)(O)C1[C@H](O)C[C@@]2(C)C3CC=C4C(C[C@H](O)[C@@H](O)C4(C)C)[C@]3(C)C(=O)C[C@]12C (stereo partly drawn)	65	·	·	·	·
COc1cccc2c1C(=O)c1c(O)c3c(c(O)c1C2=O)CC(O)(C(C)=NO)CC3OC1CC(N)C(O)C(C)O1 (stereo not drawn)	–	32.7	–	–	–
COc1cc(C2(C#N)CCN(C)CC2)cc(OC)c1OC	–	–	·	43.0	–
C[C@]12CC[C@H]3[C@@H](CC[C@]4(O)C[C@@H](O)CC[C@]34C=O)[C@@]1(O)CC[C@@H]2C1=CC(=O)OC1	96	–	–	–	–
COc1ccc(-n2c(C)cc(C(=O)C[N+]34CCN(CC3)CC4)c2C)cc1	–	–	–	43.2	–
O=S1(=O)CCN(CCc2c[nH]c3ccccc23)CC1	–	–	–	43	–
O=P(CN1CCN(c2ccccc2)CC1)(N1CCCCC1)N1CCCCC1	–	·	·	·	·
CCN(CC)P(=O)(c1n(CC)cc[n+]1CC)N(CC)CC	·	108.6	–	–	–
CCCNC(=O)[C@@H]1[C@@H](CO)[C@@H]2Cn3c(cccc3=O)[C@@H]2N1C	·	–	–	–	–
CC(C)(C)C(=O)OC[N+](C)(C)CCOC(=O)C(O)(c1ccccc1)C1CCCC1 (stereo not drawn)	·	–	–	–	–
C[C@H](CO)N1C[C@H](C)[C@H](CN(C)C(=O)Oc2cccc3ccccc23)OCc2cn(nn2)CCCC1=O	–	·	·	·	–
Cc1cccc(-n2c(/C=C/c3ccc([N+](=O)[O-])o3)nc3ccccc3c2=O)c1	·	–	18	–	–
SMILES	PGC1a acetyl inh	ERAP1 HTS inh	SIRT5 inh	FGF22 binding	FN deposition inh
O=c1c2ccccc2nc(/C=C/c2ccc([N+](=O)[O-])o2)n1-c1ccc(O)cc1	–	–	–	–	–
CS(=O)(=O)N1C[C@@H]2N[C@H](C1)C2c1ccccc1 (stereo partly drawn)	·	·	·	·	–
O=C(N/N=C/c1c(O)n(Cc2ccco2)c(=O)[nH]c1=O)c1ccccc1O	–	–	15	–	–
O=C(O)C(O)(c1ccccc1)C1CCCC1 (stereo not drawn)	–	·	·	·	32.6
CC=Cc1ccc2n(c1=O)C[C@H]1[C@H](CO)[C@@H](C(=O)OC)[C@@H]2N1S(=O)(=O)c1cccc(C)c1 (mixture of isomers)	·	–	–	–	·
Cc1cc(OCC(=O)NC(Cc2ccc(Cl)cc2)C(=O)O)c2c3c(c(=O)oc2c1)CCCC3 (stereo not drawn)	–	31	·	–	·
CC(=O)N1CCCSC1=Nc1ccccc1	·	–	–	–	–
COC(=O)[C@H]1C[C@@H]1[C@H](NP(=O)(c1ccccc1)c1ccccc1)c1ccccc1	–	–	–	1.8	–
CCCCCCCCCCCCCCCC[N+](C)(C)C	–	42	–	–	–
CCCC#Cc1ccc([C@H]2[C@H]3CN(C(=O)Cc4ccccn4)CCCCN3[C@H]2CO)cc1	–	–	–	–	·
CC(C)(C)NS(=O)(=O)c1ccc(OCC(=O)N2CCN(Cc3ccccc3)CC2)cc1	–	–	–	44	–
CN1[C@@H]2CN(CC(F)(F)F)C[C@H]1C2c1ccc(Br)cc1 (stereo partly drawn)	·	·	·	·	–
COC(=O)[C@@H]1[C@@H](C(=O)OC)C2(c3ccccc3-c3ccccc32)N(c2ccc(Cl)cc2)N1C#N	77	–	17	·	·
COCC#Cc1ccc([C@@H]2[C@H]3CN(C(=O)Cc4ccccn4)CCCCN3[C@H]2CO)cc1	–	–	–	–	·
CCCC1(CC(C)C)C(=O)NC(=S)NC1=O	·	–	·	–	–
COC(=O)[C@@H]1[C@@H](CO)[C@@H]2Cn3c(ccc(C4=CCCCC4)c3=O)[C@H]1N2Cc1cccnc1	–	–	–	–	·
CC=Cc1ccc2n(c1=O)C[C@@H]1[C@@H](CO)[C@H](C(=O)OC)[C@H]2N1CC1CCCC1 (mixture of isomers)	–	–	–	·	·
O=c1ccc2cc(O[C@@H]3O[C@@H](CO)[C@H](O)[C@@H](O)[C@@H]3O)c(O)cc2o1	–	+	–	–	–
NS(=O)(=O)c1ccc(-c2ccc(C=C3C(=O)NC(=S)NC3=O)o2)cc1	·	–	35.4	–	–
COC(=O)[C@@H]1[C@@H](CO)[C@@H]2Cn3c(ccc(/C=C/c4ccccc4)c3=O)[C@H]1N2C(=O)C1CCC1	·	–	–	–	·
O=C(O)[C@@H]1[C@@H](CO)[C@@H]2Cn3c(ccc(-c4cccnc4)c3=O)[C@H]1N2C(=O)Nc1cc(F)ccc1F	·	–	–	–	–
C=C(C)CC1(CC)C(=O)NC(=S)NC1=O	–	–	·	44.2	–
O=C1NC(=S)NC(=O)C1=Cc1ccc(Br)s1	–	–	24	–	–
O=C1NC2C(=CC(O)C(O)C2O)c2cc3c(cc21)OCO3 (stereo not drawn)	85.4	–	·	–	–
CC1(C)CC(=O)CC(C)(C)N1O	·	–	·	44.9	–
OC[C@@H]1Nc2ccc(C#Cc3cccnc3)cc2[C@@H]2NCC[C@H]12	·	·	·	·	–
CC(C)NC(=O)N1C[C@@H]2C(c3ccc(Br)cc3)[C@H](C1)N2C (stereo partly drawn)	·	·	·	·	–
N#C[C@H](O[C@@H]1O[C@H](CO[C@@H]2O[C@H](CO)[C@@H](O)[C@H](O)[C@H]2O)[C@@H](O)[C@H](O)[C@H]1O)c1ccccc1	·	·	·	–	–
CP(=O)(O)CN1CCCCC1	·	–	–	43.9	–

Compound activity as filed in PubChem.
